In ChEMBL document CHEMBL1137088, “Distamycin analogues with enhanced lipophilicity: synthesis and antimicrobial activity” (2004):
In brackets after ≈: the same amount, converted by molar mass. Activity calls are given as the source filed them. The rule behind the calls is not given here.

What was measured:
[1] = Antifungal activity against Candida albicans NCPF 3179 strain; na = not active; assay type: functional
Aspergillus niger [2] = test: Antifungal activity against Aspergillus niger IMI17454 strain.; assay type: functional; settings: Aspergillus niger; read-out: MIC
Aspergillus nidulans = test: Antifungal activity against Aspergillus nidulans CABI 0160037 strain; assay type: functional
Enterococcus faecalis [3] = test: Antibacterial activity against Streptococcus faecalis NCTC 775 strain.; assay type: functional
[4] = Antibacterial activity against Proteus vulgaris NCTC 4175 strain; na = not active; assay type: functional
Klebsiella aerogenes [5] = test: Antibacterial activity against Klebsiella aerogenes WRL CN 345 strain; na = not active; assay type: functional, organism-based
Staphylococcus aureus [6] = test: Antibacterial activity against Staphylococcus aureus NCTC 6571 strain.; assay type: functional
Escherichia coli = test: Antibacterial activity against Escherichia coli NCTC 9001 strain.; assay type: functional, organism-based
Staphylococcus aureus [7] = test: Antibacterial activity against methicillin-resistant Staphylococcus aureus (MRSA) PHLS M1 strain.; assay type: functional
Method in brief: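 Read-out is the minimum inhibitory concentration, reported in µM. Amoxycillin is tested alongside as the reference antibiotic.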

Aspergillus niger [8] = test: Antifungal activity against Aspergillus niger IMI17454 strain; na = not active; assay type: functional
[9] = tested on: Mycolicibacterium fortuitum; test: Antibacterial activity against Mycobacterium fortuitum NCTC 10394 strain.; assay type: functional
Enterobacter cloacae = test: Antibacterial activity against Enterobacter cloacae NCTC 10005 strain.; assay type: functional, organism-based
[10] = Antibacterial activity against Enterobacter cloacae NCTC 10005 strain; assay type: functional
Klebsiella aerogenes [11] = test: Antibacterial activity against Klebsiella aerogenes WRL CN 345 strain.; assay type: functional, WRL CN 375; settings: Klebsiella aerogenes, WRL CN 375; read-out: MIC
Candida albicans = test: Antifungal activity against Candida albicans NCPF 3179 strain.; assay type: functional; settings: Candida albicans; read-out: MIC
Proteus vulgaris = test: Antibacterial activity against Proteus vulgaris NCTC 4175 strain.; assay type: functional
Staphylococcus aureus [12] = test: Antibacterial activity against Staphylococcus aureus NCTC 6571 strain; na = not active; assay type: functional, organism-based
Staphylococcus aureus [13] = test: Antibacterial activity against MRSA PHLS M1 strain; na = not active; assay type: functional, organism-based
Enterococcus faecalis [14] = test: Antibacterial activity against Streptococcus faecalis NCTC 775 strain; na = not active; assay type: functional, organism-based

Structure (SMILES) | MIC [1] | MIC (Aspergillus niger [2]) | MIC (Aspergillus nidulans) | MIC (Enterococcus faecalis [3]) | MIC [4] | MIC (Klebsiella aerogenes [5]) | MIC (Staphylococcus aureus [6]) | MIC (Escherichia coli) | MIC (Staphylococcus aureus [7]) | MIC (Aspergillus niger [8]) | MIC [9] | MIC (Enterobacter cloacae) | MIC [10] | MIC (Klebsiella aerogenes [11]) | MIC (Candida albicans) | MIC (Proteus vulgaris) | MIC (Staphylococcus aureus [12]) | MIC (Staphylococcus aureus [13]) | MIC (Enterococcus faecalis [14])
OC(Cn1cncn1)(Cn1cncn1)c1ccc(F)cc1F [FLUCONAZOLE] | 81.6 µM (≈ 25 µg/mL) | > 300 µM | 90.8 µM (≈ 27.8 µg/mL) | – | – | – | – | – | – | – | – | – | – | – | – | – | – | – | –
COc1cccc(C(=O)Nc2cc(C(=O)Nc3cc(C(=O)Nc4cc(C(=O)NCCCN(C)C)n(C)c4)n(CCC(C)C)c3)n(C)c2)c1 | inactive | – | – | 16.2 µM (≈ 10.7 µg/mL) | inactive | inactive | 16.2 µM (≈ 10.7 µg/mL) | inactive | 2 µM (≈ 1.32 µg/mL) | inactive | 32.4 µM (≈ 21.3 µg/mL) | inactive | – | – | – | – | – | – | –
CC(C)n1cc(NC(=O)c2cc(NC(=O)c3cc(NC=O)cn3C(C)C)cn2C(C)C)cc1C(=O)NCCCN(C)C | – | 72 µM (≈ 41.8 µg/mL) | 72 µM (≈ 41.8 µg/mL) | 72 µM (≈ 41.8 µg/mL) | – | – | 144 µM (≈ 83.6 µg/mL) | inactive | 144 µM (≈ 83.6 µg/mL) | – | 72 µM (≈ 41.8 µg/mL) | – | 36 µM (≈ 20.9 µg/mL) | 36 µM (≈ 20.9 µg/mL) | 144 µM (≈ 83.6 µg/mL) | 144 µM (≈ 83.6 µg/mL) | – | – | –
CC(=O)Nc1cc(C(=O)Nc2cc(C(=O)Nc3cc(C(=O)NCCCN(C)C)n(C)c3)n(C)c2)n(C)c1 | – | 160 µM (≈ 81.7 µg/mL) | 160 µM (≈ 81.7 µg/mL) | 160 µM (≈ 81.7 µg/mL) | – | – | – | inactive | 40 µM (≈ 20.4 µg/mL) | – | 160 µM (≈ 81.7 µg/mL) | – | 160 µM (≈ 81.7 µg/mL) | 80 µM (≈ 40.8 µg/mL) | 160 µM (≈ 81.7 µg/mL) | 160 µM (≈ 81.7 µg/mL) | inactive | – | –
CC(=O)Nc1cc(C(=O)Nc2cc(C(=O)Nc3cc(C(=O)NCCCN4CCCC4)n(C)c3)n(C)c2)n(C)c1 | inactive | 153 µM (≈ 82.1 µg/mL) | 153 µM (≈ 82.1 µg/mL) | 153 µM (≈ 82.1 µg/mL) | inactive | – | – | inactive | – | – | 76.9 µM (≈ 41.3 µg/mL) | – | 153 µM (≈ 82.1 µg/mL) | 153 µM (≈ 82.1 µg/mL) | – | – | inactive | inactive | –
CN[C@@H]1[C@H](O[C@H]2[C@H](O[C@H]3[C@H](O)[C@@H](O)[C@H](N=C(N)N)[C@@H](O)[C@@H]3N=C(N)N)O[C@@H](C)[C@]2(O)C=O)O[C@@H](CO)[C@H](O)[C@H]1O [STREPTOMYCIN] | – | – | – | – | – | – | 10.8 µM (≈ 6.28 µg/mL) | – | – | – | – | – | – | – | – | – | – | – | –
CC(C)CCn1cc(NC(=O)c2cc(NC(=O)c3cc([N+](=O)[O-])cn3C)cn2C)cc1C(=O)Nc1cc(C(=O)NCCCN(C)C)n(C)c1 | – | 15.8 µM (≈ 10.7 µg/mL) | 25.8 µM (≈ 17.5 µg/mL) | 15.8 µM (≈ 10.7 µg/mL) | – | – | 31.6 µM (≈ 21.4 µg/mL) | inactive | 126 µM (≈ 85.3 µg/mL) | – | 15.8 µM (≈ 10.7 µg/mL) | inactive | – | 15.8 µM (≈ 10.7 µg/mL) | 15.8 µM (≈ 10.7 µg/mL) | 126 µM (≈ 85.3 µg/mL) | – | – | –
COc1cccc(C(=O)Nc2cc(C(=O)Nc3cc(C(=O)Nc4cc(C(=O)NCCCN5CCN(C)CC5)n(C)c4)n(CCC(C)C)c3)n(C)c2)c1 | – | 121 µM (≈ 86.4 µg/mL) | 30.2 µM (≈ 21.6 µg/mL) | 60.4 µM (≈ 43.1 µg/mL) | – | – | 60 µM (≈ 42.8 µg/mL) | inactive | 121 µM (≈ 86.4 µg/mL) | – | 121 µM (≈ 86.4 µg/mL) | – | 121 µM (≈ 86.4 µg/mL) | 121 µM (≈ 86.4 µg/mL) | 121 µM (≈ 86.4 µg/mL) | 121 µM (≈ 86.4 µg/mL) | – | – | –
CC(C)c1sc(NC(=O)c2cc(NC(=O)c3cc(NC=O)cn3C)cn2C)nc1C(=O)NCCCN(C)C | – | 76.1 µM (≈ 41.3 µg/mL) | 76.1 µM (≈ 41.3 µg/mL) | 9.5 µM (≈ 5.16 µg/mL) | – | – | 4.7 µM (≈ 2.55 µg/mL) | inactive | 38.1 µM (≈ 20.7 µg/mL) | – | 19 µM (≈ 10.3 µg/mL) | – | 76.2 µM (≈ 41.4 µg/mL) | 76.2 µM (≈ 41.4 µg/mL) | 76.1 µM (≈ 41.3 µg/mL) | 9.5 µM (≈ 5.16 µg/mL) | – | – | –
CC(C)c1sc(NC(=O)c2cc(NC=O)cn2C)nc1C(=O)Nc1cc(C(=O)NCCCN(C)C)n(C)c1 | – | 38.1 µM (≈ 20.7 µg/mL) | 9.5 µM (≈ 5.16 µg/mL) | 9.5 µM (≈ 5.16 µg/mL) | inactive | – | 4.8 µM (≈ 2.6 µg/mL) | inactive | 19.1 µM (≈ 10.4 µg/mL) | – | 19 µM (≈ 10.3 µg/mL) | – | 9.5 µM (≈ 5.16 µg/mL) | 38.1 µM (≈ 20.7 µg/mL) | 38.1 µM (≈ 20.7 µg/mL) | – | – | – | –
CC1(C)S[C@@H]2[C@H](NC(=O)[C@H](N)c3ccc(O)cc3)C(=O)N2[C@H]1C(=O)O [AMOXICILLIN] | – | – | – | 0.49 µM (≈ 0.179 µg/mL) | – | – | 0.49 µM (≈ 0.179 µg/mL) | – | 16.1 µM (≈ 5.88 µg/mL) | – | 16.1 µM (≈ 5.88 µg/mL) | – | 4 µM (≈ 1.46 µg/mL) | 8.1 µM (≈ 2.96 µg/mL) | – | 4 µM (≈ 1.46 µg/mL) | – | – | –
CCn1cc(NC(=O)c2cc(NC(=O)c3cc(NC=O)cn3C)cn2C)nc1C(=O)NCCCN(C)C | inactive | – | 160 µM (≈ 81.9 µg/mL) | – | – | – | – | inactive | – | inactive | 160 µM (≈ 81.9 µg/mL) | inactive | – | 40 µM (≈ 20.5 µg/mL) | – | 160 µM (≈ 81.9 µg/mL) | inactive | inactive | inactive
